Experiments:
Tpx WT/inhibitor complex = target: T1, Tpx WT/inhibitor complex (Trypanosoma brucei brucei, UniProt O77404); test: SEC-MALS of Tpx/inhibitor complexes; assay type: binding, T. brucei; details: SEC-MALS at 100 μM protein concentration
T1 sequence (O77404 with tags, fused parts or gaps): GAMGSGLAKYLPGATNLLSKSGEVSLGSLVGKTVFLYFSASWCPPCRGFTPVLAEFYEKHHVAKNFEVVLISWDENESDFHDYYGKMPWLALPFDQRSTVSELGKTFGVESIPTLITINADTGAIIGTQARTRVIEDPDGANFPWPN
In short: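 Covalent complexes were formed as for ITC (TCEP-reduced Tpx, 3-fold excess inhibitor, 30 min, 25 °C) and SEC-purified. 100 µM complex was run on Superdex 75 10/300 in 25 mM NaPi pH 7.5, 150 mM NaCl at 0.5 ml/min, room temperature. Molar mass came from multi-angle light scattering plus refractive index detection, using a Zimm model.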

[1] = system: T. brucei brucei 449 (strain: Lister 427, bloodstream form); test: Trypanosome cell survival assay; assay type: cell-based; details: Trypanosoma brucei, 24 h, read-out: EC50 (24 h)

Question: Which “oligomeric state of Tpx/inhibitor complex” value (Tpx WT/inhibitor complex) does the source give for `O=c1[nH]c(CCl)nc2scc(-c3ccc(C(F)(F)F)cc3)c12` [CtFT, 2-(Chloromethyl)-5-(4-(trifluoromethyl)phenyl)thieno[2,3-d]pyrimidin-4(3H)-one] here?
Answer: remained monomeric

Question: What about the EC50 [1] of the same molecule?
Answer: 2.2 ± 0.6 µM

Question: How did the EC50 [1] turn out when `O=c1[nH]c(CCl)nc2scc(-c3ccccc3)c12` [CPT, 2-(Chloromethyl)-5-phenylthieno[2,3-d]pyrimidin-4(3H)-one] was run?
Answer: 0.6 ± 0.3 µM
